# ChEMBL document CHEMBL1126291 (J Med Chem, 1992)
# Legend:
# Type in all cases: functional
# Leishmania donovani [1] = experiment: Growth inhibition of Leishmania donovani promastigotes by the compound at 14 uM
# In short: (§1)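 Seeded at 0.5 × 10^6 cells per well. Compounds added a few hours later in water. Cells counted by hemacytometer after 3 days, against untreated cultures. Duplicates.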
# Leishmania donovani [2] = experiment: Growth inhibition of Leishmania donovani promastigotes by the compound at 1.3 uM; in short: as §1
# Leishmania donovani [3] = experiment: Growth inhibition of Leishmania donovani promastigotes by the compound at […]; details: for inhibition at […]: Leishmania donovani
SMILES,inhibition at 14 µM (Leishmania donovani [1]),inhibition at […] (Leishmania donovani [3]),other results
NC(CC[C@H](N)C(=O)O)C[C@H]1OC(N2CCC(=O)NC2=O)[C@H](O)[C@@H]1O (stereo partly specified),19%,–,–
Nc1ncnc2c1ncn2[C@@H]1O[C@H](C[C@H](N)CC[C@H](N)C(=O)O)[C@@H](O)[C@H]1O,–,34%,inhibition at 1.3 µM (Leishmania donovani [2]): 91%
Nc1ncnc2c1ncn2[C@@H]1O[C@H](C[C@@H](N)CC[C@H](N)C(=O)O)[C@@H](O)[C@H]1O (stereo in doubt; form 2) [SINEFUNGIN],–,–,Inhibition (Leishmania donovani [3]): 88%
Nc1ncnc2c1ncn2[C@@H]1O[C@H](C[C@@H](N)CC[C@H](N)C(=O)O)[C@@H](O)[C@H]1O (stereo in doubt; form 1) [SINEFUNGIN],–,100%,–
NC(CC[C@H](N)C(=O)O)C[C@H]1OC(n2ccc(=O)[nH]c2=O)[C@H](O)[C@@H]1O (stereo partly specified),20%,–,–
